Sampled rows, rich in hits. Any-hit rate of the full collection: about 2.4%.
CendR NRP1 mod: NRP-1/CendR interaction modulation; O14786; FAM-RPARPAR peptide binding to NRP-1, fluorescence polarization; inhibition, % at 25 µM; 360,000 tested, 0.85% active; AID 602438;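 active means inhibition or corrected inhibition above about 18%, plus a signal ratio from 0.5 to 1.5, limit read from the data, passing the limit was not always enough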
DAGLB inh: diacylglycerol lipase beta (human) inhibition; 340,000 tested, 0.059% active; Q8NCG7; HEK293T DAGLB membrane lysate, EnzChek fluorogenic substrate; inhibition, % at 5.17 µM; in the data active means inhibition above about 34%
Target sequence (Q8NCG7 whole entry, looked up): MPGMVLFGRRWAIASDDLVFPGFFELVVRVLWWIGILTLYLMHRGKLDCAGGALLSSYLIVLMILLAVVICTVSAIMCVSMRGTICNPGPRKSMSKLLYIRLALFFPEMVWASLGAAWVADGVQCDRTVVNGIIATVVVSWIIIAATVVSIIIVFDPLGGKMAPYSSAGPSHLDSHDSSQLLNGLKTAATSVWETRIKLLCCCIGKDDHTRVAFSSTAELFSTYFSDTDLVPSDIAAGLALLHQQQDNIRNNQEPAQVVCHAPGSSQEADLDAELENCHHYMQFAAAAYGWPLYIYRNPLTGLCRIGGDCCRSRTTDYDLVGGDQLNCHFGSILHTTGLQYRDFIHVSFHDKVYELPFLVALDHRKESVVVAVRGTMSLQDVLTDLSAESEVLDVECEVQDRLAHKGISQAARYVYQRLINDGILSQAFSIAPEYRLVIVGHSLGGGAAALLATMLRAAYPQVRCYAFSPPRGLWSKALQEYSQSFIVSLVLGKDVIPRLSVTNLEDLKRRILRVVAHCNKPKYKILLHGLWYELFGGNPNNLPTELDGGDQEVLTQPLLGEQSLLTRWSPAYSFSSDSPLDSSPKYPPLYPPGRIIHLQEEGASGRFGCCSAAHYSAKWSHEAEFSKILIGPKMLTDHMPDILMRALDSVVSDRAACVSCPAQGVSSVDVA
MIN6 prolif: induces beta-cell replication in MIN6 cells. proliferation, % at 10 µM. AID 2380. MIN6 cells proliferation, ATPlite luminescence, 48 h; cells starved in 0.2% serum; 100% = growth in 10% serum. 330,000 tested, 0.29% active;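 active means compounds whose signal lies at least 3.5 SD above the mean of all wells on their plate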
Myeloid diff 2: myeloid differentiation induction. 360,000 tested, 1% active. calls only at 10 µM. ER-HoxA9 myeloid progenitors, lysozyme-GFP differentiation, flow cytometry;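 active means normalized GFP-positive differentiation at or above the plate's own cutoff, the solvent-only control mean plus 3 SD; inconclusive means no clear call, values can overlap the other calls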;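 further: cells exposed to compound for four days before flow analysis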
SENP1 inh: blocks the human SENP1 SUMO protease catalytic domain; inhibition, % at 10 µM; AID 624204; 360,000 tested, 0.21% active; recombinant SENP1 catalytic domain, CyPet-SUMO1-YPet FRET cleavage; Q9P0U3;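 active means inhibition at least 30% at 10 µM, raw YFP signal under a set limit, fluorescence ratio 0.5 to 1.5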
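Material – human SENP1 catalytic domain · Input – SENP1 enzyme, 20 pM final · Compound dosing – single concentration of 10 µM compound, 0.5% DMSO final · Timing – enzyme reaction for 50 min at room temperature, dark · Measured by – FRET fluorescence in CFP and YFP emission channels · Control set – no-enzyme wells low, DMSO-plus-enzyme wells high control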
MT1-MMP act inh: blocks activation of human MT1-MMP; AID 651647; 360,000 tested, 0.061% active; P50281; GFP/RFP ratio change, % at 20 µM; HT1080 RFP-PRO-GFP cells, GFP/RFP ratio fluorescence, overnight; percent of plate control window, DMSO zero;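 active means GFP/RFP ratio change of at least 30% with cell ATP level not reduced by more than half and red fluorescence within 50% of control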
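system = RFP-PRO-GFP reporter HT1080 cells | dosing = 20 µM single dose, 1% DMSO | timing = overnight cell settling, then overnight compound exposure, 37 °C, 5% CO2 | read-out basis = GFP/RFP fluorescence ratio | controls = DMSO and RFP-L50D-GFP cell wells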
Each line names hits and unclear results; the compound was inactive in the other large screens.

COc1ccc(-c2csc(NC(=O)CCS(=O)(=O)c3ccccc3)n2)c(OC)c1	Myeloid diff 2 active
COc1cc2c(cc1OC)C(C1C(=O)CC(C)CC1=O)N(C(=O)CCl)CC2 (stereo unspecified)	none
Cc1cccc(N/C=C/C(=C(C#N)C#N)N(C)C)c1	none (no result: Myeloid diff 2)
CC(=O)Oc1ccc2c(c1)Oc1cc(OC(C)=O)ccc1C21OC(=O)c2ccccc21	Myeloid diff 2 active
Cc1c(C)c2ccc(O[C@@H]3O[C@H](CO)[C@H](O)[C@H](O)[C@H]3O)cc2oc1=O	Myeloid diff 2 active
Cc1ccccc1-c1cc(C(=O)NCc2cccc(Br)c2)n(CC2CC(c3cccnc3)=NO2)n1 (stereo unspecified)	CendR NRP1 mod 24
CCC(C)NC(=O)CSc1ccc(S(=O)(=O)N(C)C2CCCCC2)cn1 (stereo unspecified)	none
O=c1[nH]c(C2CCCN(S(=O)(=O)c3ccccc3)C2)nc2c1nnn2Cc1cccc(Cl)c1 (stereo unspecified)	none
COCC(=O)N(C)C[C@H]1Oc2ncc(Br)cc2C(=O)N([C@@H](C)CO)C[C@H]1C	none (no result: MIN6 prolif)
Cc1cc(N)n(-c2ccc3ccccc3c2)n1	Myeloid diff 2 active
COc1ccc(NC(=O)CC(C)NCCCN2CCCC2=O)cc1 (stereo unspecified)	Myeloid diff 2 active
O=C1C=C(c2cc(F)ccc2F)C[C@@H](c2ccc(Cl)cc2)C1	none
CC(C)CN(C(=O)COC(=O)CNC(=O)c1sc2ccccc2c1Cl)C1CCS(=O)(=O)C1 (stereo unspecified)	none
COc1ccc(-n2c(CNC(=O)c3cccs3)n[nH]c2=S)cc1	CendR NRP1 mod 31
Cc1cccc(N2C(=O)c3cccc4c(N)ccc(c34)C2=O)c1	none
COc1ccc(C2=NN(C(=O)COC(=O)c3ccc(NC(=O)CC#N)cc3)C(c3ccco3)C2)cc1 (stereo unspecified)	Myeloid diff 2 active
CC1(c2nnc(-c3ccc(Cl)cc3)o2)CC(c2cccc(Cl)c2)=NO1 (stereo unspecified)	CendR NRP1 mod 25
COc1ccc(N2CCN(C(=O)C3Cc4ccccc4CN3C(=O)c3ccccc3)CC2)cc1 (stereo unspecified)	Myeloid diff 2 active
Cc1ccc(S(=O)(=O)NC2CCC(C(=O)O)CC2)cc1 (stereo unspecified)	Myeloid diff 2 active
CCOc1c2ccc(C(=O)NCc3ccc(OC(F)(F)F)cc3)cc2nn1CC	none
COC(=O)c1cn(-c2ccccc2)c(C)c1C(=O)OC	CendR NRP1 mod 22
O=C(NCc1ccccc1)C(c1cccnc1)N(C(=O)c1ccccn1)c1ccccc1F (stereo unspecified)	CendR NRP1 mod 26
O=C(COC(=O)c1ccco1)Nc1nnc(-c2ccccc2)o1	none (no result: MT1-MMP act inh)
COc1cccc(C(=O)C2=NN(C(C)=O)CC2c2ccco2)c1 (stereo unspecified)	none
CC1(C)OC(=O)N(CC(=O)Nc2ccccc2)C1(C)O (stereo unspecified)	none
Cc1ccc(C2CC(c3cccs3)=NN2C(=O)CSc2nc(=O)n3cc(C)ccc3n2)cc1 (stereo unspecified)	Myeloid diff 2 active
Cc1c(C(=O)N2CCCC2)sc(NC(=O)c2ccc(Cl)cc2)c1C#N	none
COc1cc2cc(Oc3ccc4ccc(=O)oc4c3)c(=O)oc2cc1OC(=O)/C=C/c1ccccc1	CendR NRP1 mod 27
O=C1COc2ccc(C(=O)COC(=O)COc3ccccc3[N+](=O)[O-])cc2N1	CendR NRP1 mod 25.3
Cc1coc2c1c(C)cc1oc(=O)c(CC(=O)NCCC(=O)O)c(C)c12	CendR NRP1 mod 19.7
CC(=O)c1cccc(S(=O)(=O)N2CCC(C(=O)O)(c3ccccc3)CC2)c1	CendR NRP1 mod 24.5, Myeloid diff 2 inconclusive
O=C(NC1CCCCCCC1)c1ccc2c(c1)OCO2	none
CNS(=O)(=O)c1cccc(C(=O)OCCCOC(=O)c2cccc(S(=O)(=O)NC)c2)c1	none
O=C(C[C@H]1CC[C@H](NC(=O)Nc2ccccc2F)[C@@H](CO)O1)NCc1ccc(-c2ccccc2)cc1	none (no result: DAGLB inh, MIN6 prolif)
Cc1nn(-c2ccccc2)nc1CNS(C)(=O)=O	none
Nc1cccc(N2C(=O)c3cccc4c(N)ccc(c34)C2=O)c1	Myeloid diff 2 active
COc1ccc(N2CC(C(=O)Nc3nnc(SCC(=O)NCc4ccco4)s3)CC2=O)cc1 (stereo unspecified)	Myeloid diff 2 active
CCOC(=O)c1c(NC(C)=O)sc2c1CCC(C=NCCCN(CC)CC)=C2Sc1ccccc1	Myeloid diff 2 active
CCN1CCN(C(=O)c2cc3c(-c4ccc(Cl)cc4)nn(C)c3s2)CC1	Myeloid diff 2 active
Cc1ccccc1N(CC(=O)NC1CCCCC1)C(=O)CCCC(=O)Nc1ccccn1	none
CCN(CC)c1nc(N)c2c(N)n(-c3ccccc3C)c(=S)c(C#N)c2c1C#N	Myeloid diff 2 active
CSCC[C@H](NC(=O)N1CCn2c1nc1ccccc12)C(=O)N1CCCCC1	none
C[C@@H]1CN([C@@H](C)CO)C(=O)CCCn2nncc2CO[C@@H]1CN(C)C(=O)Nc1ccc(N2CCN(C)CC2)cc1	none (no result: MIN6 prolif)
O=C1c2cc([N+](=O)[O-])cc3cc([N+](=O)[O-])cc(c23)C(=O)N1c1ccccn1	CendR NRP1 mod 28, Myeloid diff 2 inconclusive (no result: MIN6 prolif)
CCN(c1cccc(C)c1)S(=O)(=O)c1ccc2c3c(cccc13)C(=O)N2	none
CSCCC(NS(=O)(=O)c1ccccc1F)C(=O)NCC(C)(C)N1CCOCC1 (stereo unspecified)	none
CSc1ccccc1C(=O)N1CCN(c2cccc(Cl)c2)CC1	CendR NRP1 mod 45
COc1ccc(CC(=O)N2CCCc3ccccc32)cc1OC	none
CCc1ccc2[nH]c(=O)c(CN(Cc3ccccc3)C(=O)Nc3ccccc3OC)cc2c1	none
O=C(Nc1ccc([N+](=O)[O-])cc1)OC1CCS(=O)(=O)C1 (stereo unspecified)	none (no result: DAGLB inh, MIN6 prolif)
COc1cc(C(=O)COC(=O)c2ccc([N+](=O)[O-])o2)cc(OC)c1OC	CendR NRP1 mod 21
Cc1ccc(/C=N/NC(=O)c2ccc3ccccc3c2)s1	none (no result: Myeloid diff 2)
CC(C)CCN1C(=O)c2cccc3c(N)ccc(c23)C1=O	Myeloid diff 2 active
CCCCCCCCCCCCCCCC[n+]1cccc2ccccc21	CendR NRP1 mod 42 (no result: Myeloid diff 2)
O=[N+]([O-])c1ccc(/C=N/N/C(=N/c2ccccn2)c2ccccn2)cc1	none
O=C(O)C[C@@H](CNC(=O)COc1ccc2ccc(=O)oc2c1)c1ccc(Cl)cc1	none
CC(=O)c1cccc(OCc2cc(C(=O)N3C[C@H]4CC[C@H]3C4)no2)c1	Myeloid diff 2 active
O=C(c1ccccc1-c1ccccc1)N1CCCCC1	CendR NRP1 mod 23
COC(=O)c1ccc(CNC(=O)C2CCC(=O)N(CCc3ccccc3)C2)cc1 (stereo unspecified)	none
CC(=O)n1cc(Nc2ccccc2C(=O)O)c2ccccc21	none
COc1ccccc1-c1nc(SCC(=O)NCC2CCCO2)c2c(=O)n(C)c(=O)n(C)c2n1 (stereo unspecified)	none (no result: CendR NRP1 mod, DAGLB inh, Myeloid diff 2, SENP1 inh, MT1-MMP act inh)
